A short description of the series: Toxicity liver stage against HepG2, at 10uM. Type of series: cell-based. To be noted: human, HepG2-A16-CD81EGFP cells; read-out: INHIBITION
Set-up: test concentration 10 uM, cell line HepG2-A16-CD81EGFP. The procedure, abridged:
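Uninfected HepG2-A16-CD81EGFP cells, 3 × 10^3 per well, 1536-well, plated on prespotted compound at 10 μM final, parasite-free screening media added to match infected plates; puromycin 10 μM positive, DMSO 0.5% negative; run in parallel with 48 h PbLuc assay at 37 °C, 5% CO2; viability by CellTiter-Glo luminescence, normalized to controls.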
In the case of `O=C(c1cc(Cl)c2c(c1)OCO2)N1CCN(c2ccccn2)CC1`, the cytotoxicity at 10 µM is -2.67%. Under `CCN(CCc1ccccc1)Cn1nc(C)c2c(C)onc2c1=O` stands -5.18%; under `CCc1nnc(SCC(=O)N2CCc3[nH]nc(C4CCC4)c3C2)o1`, -5.22%. The result for `Cc1nc(C)n(CC2CN(Cc3ccncc3)Cc3nccn3C2)n1` (stereo unspecified) reads -142%; that for `CCC(Nc1ccc(Oc2ccccc2OC)cc1)C(N)=O` (stereo unspecified), 1.77%. The result for `O=C(CCC1CCN(C2Cc3ccccc3C2)CC1)NCC1CCCO1` (stereo unspecified) reads 7.36%; that for `Cc1nccc(N2CCC(Cc3cccc(C(=O)O)c3)CC2)n1`, -135%.

As for `Cc1nn(CN(Cc2ccsc2)C2CC2)c(=O)c2noc(C)c12`, the cytotoxicity at 10 µM was -1.54%.

Consider `Cc1cc(CNC(=O)CC2CCN(C(C)C)CC2)n(C)n1`, for which the cytotoxicity at 10 µM was -1.77%. The result for `CN1CCN(c2ccc(NCc3ccc([S+](C)[O-])cc3)cn2)CC1` (stereo unspecified) reads 9.84%; that for `COc1ccccc1C(=O)N1CCN(CCc2scnc2C)CC1`, 1.79%. Under `Fc1ccccc1C(CNc1ccncn1)N1CCCC1` (stereo unspecified) stands 2.84%; under `O=C(c1ccc[nH]1)N1CCC(c2nccn2Cc2ccncc2)CC1`, -16.8%; under `Cc1nccc(CN2Cc3nccn3CC2c2ccccc2)n1` (stereo unspecified), 3.1%. The result for `Cc1cnn(CC2CN(Cc3nccn3CC(F)(F)F)CCO2)c1` (stereo unspecified) reads -11.7%. Regarding `Cc1nn(C)c(C)c1CC(=O)NCC1(C(N)=O)CCOCC1`, the cytotoxicity at 10 µM was 0.63%. Consider `CCOC(=O)N1CCN(CC(=O)Nc2nnc(C)s2)CC1`, for which the cytotoxicity at 10 µM came out at 1.31%.

For `Cc1nn(C)c(Cl)c1C1CCCN1Cc1nnc(C2CC2)n1C` (stereo unspecified), the cytotoxicity at 10 µM was -2.24%. Under `Cc1nnc(CNC(=O)CC2CCc3ccccc32)o1` (stereo unspecified) stands 1.58%. Under `CC1CCN(CCNC(=O)C2CCN(S(N)(=O)=O)CC2)CC1` stands 17.9%. With `CCOC(=O)[C@]12CCCN(Cc3ccsc3)C[C@H]1CN(CCOC)C2`, the cytotoxicity at 10 µM is -127%.

As to `Cn1ncc2c(N3CCS(=O)(=O)CC3)nc(C3CCCC3)nc21`, the cytotoxicity at 10 µM is -1.31%. For the compound `Cc1ccc(N2C[C@@H]3OCCN(Cc4c(C)noc4C)[C@@H]3C2)nn1`, the cytotoxicity at 10 µM is -1.62%. Turning to `CCOCc1nc(N2CCCC2)sc1C(=O)NCc1ccco1`, the cytotoxicity at 10 µM is -1.89%.

As to `c1coc(-c2nc(CN3CCCC(Cn4cncn4)C3)cs2)c1` (stereo unspecified), the cytotoxicity at 10 µM was -12%. The result for `O=C(c1ccco1)N1CCC(n2nc(-c3ccco3)ccc2=O)CC1` reads -20.5%; that for `Cc1ccc(C(=O)NCCCN(C(C)C)S(C)(=O)=O)c(=O)[nH]1`, -8.04%; that for `CCOCC1CN(Cc2ccc3c(c2)OCO3)Cc2ncn(C)c21` (stereo unspecified), 5.61%. The result for `CC(C)Cn1cc(C(=O)NC2CCS(=O)(=O)C2)c2ccccc2c1=O` (stereo unspecified) reads 0.724%; that for `CCN(CC)Cc1nc2c(o1)CN(C(=O)c1ccc3[nH]ccc3c1)C2`, 7.07%. `COCCNc1cc(C2CCCNC2)ccn1` (stereo unspecified): the cytotoxicity at 10 µM is -7.17%.

`CS(=O)(=O)CCCNC(=O)C1(c2cccc(Cl)c2)CC1`: the cytotoxicity at 10 µM was -2.26%. The result for `Cn1ccnc1SCCNc1nccc(C(F)(F)F)n1` reads -51%; that for `CCn1ncc2c1CCCC2NCc1ccc(C)s1` (stereo unspecified), -6.73%. Under `COc1ccc2nc(C3CC3)cc(C(=O)NCCc3nnc[nH]3)c2c1` stands 0.867%; under `CSc1cccc(CNC(=O)[C@H]2CNC[C@H](C(=O)N3CCOCC3)C2)c1`, -1.74%. Under `O=C(Nc1cccnc1)[C@H]1C[C@H]2CN(C(=O)NC3CCCC3)C[C@@H]1O2` stands 2.96%.

As to `Cc1nc(C2CCCN(C(=O)c3ccc(Cn4cccn4)o3)C2)no1` (stereo unspecified), the cytotoxicity at 10 µM is -6.38%. The result for `CCn1cc(CN2C[C@@H]3CC[C@H]2CN(C(=O)c2cnccn2)C3)cn1` reads -8.39%. Under `Cc1ncccc1OC1(C(=O)NCc2noc(C(C)C)n2)CCNCC1` stands 5.68%. In the case of `CCn1cc(CN2CCc3nc(N4CCOCC4)nc(O)c3CC2)cn1`, the cytotoxicity at 10 µM is -5.59%.

In the case of `CC(C)c1ccc(S(=O)(=O)N2CCCC3(CCCN3S(C)(=O)=O)C2)cc1` (stereo unspecified), the cytotoxicity at 10 µM was -0.96%. With `CCOCC(=O)N1C[C@@H]2CC[C@H]1CN(C(=O)c1ccncc1)C2`, the cytotoxicity at 10 µM stood at 0.0793%. Under `CCC(O)CN1CCN(C(=O)c2ccc(Cn3cccc3)cc2)CC1` (stereo unspecified) stands -6.54%. The result for `NC(=O)CN(Cc1ccc(Br)cc1)C(=O)c1cnccn1` reads 8.48%; that for `CN(CCCO)C(=O)c1cc(COc2ccc3c(c2)CCCC3)on1`, -148%. Under `O=C(c1n[nH]cc1Cl)N1CCCC(n2nnc3cc(F)ccc32)C1` (stereo unspecified) stands -8.55%. Turning to `CN(CCOc1ccc(C#N)cc1)CC1CCS(=O)(=O)C1` (stereo unspecified), the cytotoxicity at 10 µM was -6.94%. As for `Cc1cccc(NC(=O)c2ccc(-n3cncn3)nn2)n1`, the cytotoxicity at 10 µM is -0.895%. The result for `COC(=O)c1cc(NS(=O)(=O)c2cn(C)cn2)c(F)cc1F` reads 14.8%; that for `CCn1c(C)cc(C(=O)N2CCC(NC(=O)c3ccc(C)o3)CC2)c1C`, -7.45%. Under `CCOC[C@]12COC[C@H]1CN(Cc1cccc(OC)c1)C2` stands -75.9%; under `Cc1ccccc1C(O)c1ccncc1` (stereo unspecified), -4.84%; under `COCCNC(=O)NC(C)COc1ccc(F)cc1F` (stereo unspecified), 4.14%. The result for `Cc1nc(N2CCN(C)CC2)ncc1C(=O)N1C[C@@H](C)[C@@](C)(O)C1` reads 2.32%; that for `COCc1cc(NCc2ccccc2OC)ncn1`, 7.69%. Turning to `CC(C)CNC(=O)Nc1cccc(CN2CCOC2=O)c1`, the cytotoxicity at 10 µM was -1.1%. Under `CCc1ccc(CNC2(c3ccc(F)cc3)CCOCC2)o1` stands 4.68%; under `O=C(c1cnc2c(cnn2C2CCCC2)c1)N1CCN(CCO)CC1`, -17.2%; under `Cn1cc(C(=O)N2CC[C@@]3(O)CCN(C4CCCCC4)C[C@H]3C2)cn1`, -131%.

On to `Cc1nc(C)n(C2CCCN(C(=O)c3ccc(OC(C)C)nc3)C2)n1` (stereo unspecified), for which the cytotoxicity at 10 µM was -5.92%.

Turning to `CC(C)CCn1cc(C(C(=O)O)N2CCC(N3CCSCC3)CC2)cn1` (stereo unspecified), the cytotoxicity at 10 µM is -1.09%.

In the case of `Cc1ccccc1-c1noc(CN2CC(n3cccn3)C2)n1`, the cytotoxicity at 10 µM was -4.21%.

For `O=C(c1c[nH]c(=O)[nH]1)N1CCCC2(CCC(=O)N(C3CCCC3)C2)C1` (stereo unspecified), the cytotoxicity at 10 µM was -3.74%. Under `COc1ccc(NCC2(O)CCNCC2)cc1OC` stands 6.2%. The result for `COc1c(C)cnc(CN2CCC(N(C)S(C)(=O)=O)CC2)c1C` reads 0.141%; that for `CC(C)(Oc1ccc2c(c1)CCCC2=O)C(=O)NCc1ccco1`, -2.74%; that for `COCCn1cnnc1Cn1ccnc1-c1ccccc1C`, -7.58%. Regarding `Cc1nn(C)c(N2CCCN(C)CC2)c1CNC(=O)CCC(C)C`, the cytotoxicity at 10 µM was -1.08%. The result for `O=C(CN1CCC(c2cc(=O)n3c(n2)CCCCC3)CC1)N1CCCC1` reads 4.62%; that for `CCN(CC)S(=O)(=O)c1ccc(CNC(=O)c2cc(C)on2)cc1`, 27.4%; that for `N#Cc1ncn(CCC(=O)Nc2cccc(Cl)c2)n1`, -152%. The result for `CC(=O)Nc1nc(C(=O)NCCOc2ccc(C)cc2)cs1` reads 5.35%. The result for `CN(CC1CCCCO1)C(=O)c1ccnc(OC2CCC2)c1` (stereo unspecified) reads -7.63%. Consider `O=C(C1CCOC1)N1CCC2(CC1)COCCN(Cc1ccncc1)C2` (stereo unspecified), for which the cytotoxicity at 10 µM was -86%.

For `O=C(NCCC1=CCCCC1)Nc1cc(C(F)(F)F)c[nH]c1=O`, the cytotoxicity at 10 µM is -8.39%. The result for `CN(CCOc1ccc(Br)cc1)Cc1cscn1` reads 5.25%. Under `c1cc(CNCc2ccc3c(c2)CCO3)cc(N2CCOCC2)n1` stands 11.1%; under `CCOC(=O)C1CN(CC2CC2)Cc2ncn(CC)c21` (stereo unspecified), 12.2%. The result for `CC1CN(Cc2noc(C3CC3)n2)CCN1Cc1noc(C2CC2)n1` (stereo unspecified) reads -5.5%. On to `COC(=O)CCCn1ccnc1-c1ccccc1`, for which the cytotoxicity at 10 µM is -4.65%. Under `Cc1ccc(S(=O)(=O)CCC(=O)NCc2nnc3n2CCC3)cc1` stands 3.55%. Under `Cc1ccc(N2C[C@H]3CCC[C@@]3(COc3cccnc3)C2)nn1` stands 9.43%; under `O=C(c1ccsc1)N1CCc2c(CNc3nccs3)n[nH]c2C1`, 10.9%. Under `CN(Cc1ncc(-c2ccccc2C(=O)O)s1)c1ncccn1` stands 1.69%. Consider `CN(Cc1cc(=O)c(O)co1)C1CCCN(c2ccccc2)C1` (stereo unspecified), for which the cytotoxicity at 10 µM is -3.17%.

Turning to `Cc1nc(C)n(CC2CCCCN2CCCS(N)(=O)=O)n1` (stereo unspecified), the cytotoxicity at 10 µM is -3.73%. `Cc1cccc(C(=O)N2C[C@@H]3C(CC(=O)N4CCCC4)[C@@H]3C2)n1` (stereo partly specified): the cytotoxicity at 10 µM came out at 1.82%. The result for `C[C@@H]1CN(c2nc3c(cc2C(N)=O)CCC3)CC[C@@]1(O)C1CCC1` reads 0.186%; that for `Cc1ccc(CNC(=O)C2CCNC(=O)C2)c(OCCC(C)C)c1` (stereo unspecified), 20.4%; that for `CC(O)CN1CCC(CN(C)CCC(=O)NC2CCCCC2)CC1` (stereo unspecified), 4.11%. The result for `COC(=O)c1sc2nc3c(c(C(F)(F)F)c2c1N)CN(C(C)=O)CC3` reads -8.18%; that for `COc1ccnc(N2CCN(C(=O)CCc3nccs3)CC2)n1`, -8.97%; that for `CC(C)C(=O)N1CCCC1C(=O)Nc1ccc(F)c(F)c1` (stereo unspecified), -1.57%.

For `CCS(=O)(=O)N1CCC(Nc2c(F)cc(C#N)cc2F)CC1`, the cytotoxicity at 10 µM is 8.13%. The result for `CO[C@@H]1CO[C@@]2(CCN(C(=O)COc3ccccc3C)C2)C1` reads 9.95%.
